Results as given in ChEMBL document CHEMBL4138228, “Substituted carbamothioic amine-1-carbothioic thioanhydrides as novel trichomonicidal fungicides: Design, synthesis, and biology” (Eur J Med Chem, 2018).
Values after ≈ are worked out from the molar mass of the structure shown.

How the values were obtained:
Trichomonas vaginalis [1] = assay: Antitrichomonas activity against metronidazole-susceptible Trichomonas vaginalis assessed as decrease in cell viability after 48 hrs by trypan blue exclusion method; format: functional
HeLa = assay: Cytotoxicity against human HeLa cells after 24 hrs by MTT assay; format: cell-based
Candida albicans [2] = assay: Antifungal activity against Candida albicans MTCC 183 after 48 hrs by broth microdilution method; format: functional; details: MTCC 183, 48 h
Procedure, shortened: (§1)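 Broth microdilution per NCCLS guidelines in MOPS-buffered RPMI 1640; starting inoculum 1-5 x 10^3 CFU/mL; plates incubated at 35 °C; MIC recorded after 48 h; fluconazole as reference; experiments repeated three times.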

Candida albicans [3] = assay: Antifungal activity against Candida albicans ATCC 66027 after 48 hrs by broth microdilution method; format: functional; details: ATCC 66027, 48 h; procedure, shortened: as §1
Nakaseomyces glabratus = assay: Antifungal activity against Candida glabrata ATCC 2001 after 48 hrs by broth microdilution method; format: functional; details: ATCC 2001, 48 h; procedure, shortened: as §1
Candida albicans [4] = assay: Antifungal activity against Candida albicans ATCC 10231 after 48 hrs by broth microdilution method; format: functional; details: ATCC 10231, 48 h; procedure, shortened: as §1
Trichomonas vaginalis [5] = assay: Potency index, ratio of metronidazole MIC to test compound MIC for metronidazole-resistant Trichomonas vaginalis CDC085 ATCC 50143; format: functional
Trichomonas vaginalis [6] = assay: Antitrichomonas activity against metronidazole-resistant Trichomonas vaginalis CDC085 ATCC 50143 assessed as decrease in cell viability after 48 hrs by trypan blue exclusion method; format: functional; details: CDC085 ATCC 50143, 48 h
[7] = test system: Trichophyton mentagrophytes; assay: Antifungal activity against Trichophyton mentagrophytes after 48 hrs by broth microdilution method; format: functional; procedure, shortened: as §1
Candida albicans [8] = assay: Antifungal activity against Candida albicans patient isolate after 48 hrs by broth microdilution method; format: functional; procedure, shortened: as §1
Sporothrix schenckii = assay: Antifungal activity against Sporothrix schenckii after 48 hrs by broth microdilution method; format: functional; procedure, shortened: as §1
[9] = Selectivity index, ratio of IC50 for human HeLa cells to MIC for metronidazole-susceptible Trichomonas vaginalis; format: toxicity; details: read-out: Selectivity Index
Candida parapsilosis = assay: Antifungal activity against Candida parapsilosis ATCC 22019 after 48 hrs by broth microdilution method; format: functional; details: Lodderomyces parapsilosis, ATCC 22019, 48 h; procedure, shortened: as §1
[10] = Selectivity index, ratio of IC50 for human HeLa cells to MIC for metronidazole-resistant Trichomonas vaginalis CDC085 ATCC 50143; format: toxicity; details: read-out: Selectivity Index
Cryptococcus neoformans = assay: Antifungal activity against Cryptococcus neoformans after 48 hrs by broth microdilution method; format: functional; procedure, shortened: as §1
Candida albicans [11] = assay: Antifungal activity against Candida albicans ATCC 14053 after 48 hrs by broth microdilution method; format: functional; details: ATCC 14053, 48 h; procedure, shortened: as §1

SMILES | MIC (Trichomonas vaginalis [1]) [µM] | IC50 (HeLa) [mM] | MIC (Candida albicans [2]) [µM] | MIC (Candida albicans [3]) [µM] | MIC (Nakaseomyces glabratus) [µM] | MIC (Candida albicans [4]) [µM] | Ratio (Trichomonas vaginalis [5]) | MIC (Trichomonas vaginalis [6]) [µM] | MIC [7] [µM] | MIC (Candida albicans [8]) [µM] | MIC (Sporothrix schenckii) [µM] | selectivity ratio [9] | MIC (Candida parapsilosis) [µM] | selectivity ratio [10] | MIC (Cryptococcus neoformans) [µM] | MIC (Candida albicans [11]) [µM]
CN(C)C(=S)SC(=S)N1CCN(c2ccccc2)CC1 | 38.3 (≈ 12.5 µg/mL) | 1.61 | > 153 | > 153 | > 153 | > 153 | 1.3 - 9.5 | 76.7 (≈ 25 µg/mL) | 76.7 (≈ 25 µg/mL) | 38.3 (≈ 12.5 µg/mL) | 76.7 (≈ 25 µg/mL) | 42 | 76.7 (≈ 25 µg/mL) | 21 | 76.7 (≈ 25 µg/mL) | > 153
CCCCN1CCN(C(=S)SC(=S)N(C)C)CC1 | 20.4 (≈ 6.24 µg/mL) | 4.1 | 81.7 (≈ 25 µg/mL) | 81.7 (≈ 25 µg/mL) | 163 (≈ 49.9 µg/mL) | 163 (≈ 49.9 µg/mL) | 1.3 - 9.5 | 81.7 (≈ 25 µg/mL) | 163 (≈ 49.9 µg/mL) | 163 (≈ 49.9 µg/mL) | 163 (≈ 49.9 µg/mL) | 200 | 163 (≈ 49.9 µg/mL) | 50 | 163 (≈ 49.9 µg/mL) | 163 (≈ 49.9 µg/mL)
CN(C)C(=S)SC(=S)N1CCN(C(=S)SCc2ccccc2)CC1 | 60.1 (≈ 25 µg/mL) | > 5 | 120 (≈ 50 µg/mL) | 30 (≈ 12.5 µg/mL) | 120 (≈ 50 µg/mL) | > 120 | 1.3 - 11.2 | 120 (≈ 50 µg/mL) | 60.1 (≈ 25 µg/mL) | 30 (≈ 12.5 µg/mL) | 60.1 (≈ 25 µg/mL) | > 83 | 7.5 (≈ 3.12 µg/mL) | > 41 | 60.1 (≈ 25 µg/mL) | 120 (≈ 50 µg/mL)
CCN(C)C(=S)SC(=S)N(C)C | 113 (≈ 25 µg/mL) | 2.07 | 56.3 (≈ 12.5 µg/mL) | 28.1 (≈ 6.26 µg/mL) | 113 (≈ 25 µg/mL) | 113 (≈ 25 µg/mL) | 1.5 - 3.8 | 225 (≈ 50.1 µg/mL) | 56.3 (≈ 12.5 µg/mL) | 113 (≈ 25 µg/mL) | 56.3 (≈ 12.5 µg/mL) | 18 | 113 (≈ 25 µg/mL) | 9 | 225 (≈ 50.1 µg/mL) | 113 (≈ 25 µg/mL)
CN(C)C(=S)SC(=S)N1CCCCCC1 | 95.4 (≈ 25 µg/mL) | > 5 | 47.7 (≈ 12.5 µg/mL) | 23.9 (≈ 6.26 µg/mL) | 11.9 (≈ 3.12 µg/mL) | 23.9 (≈ 6.26 µg/mL) | 1.5 - 3.8 | 191 (≈ 50.1 µg/mL) | 23.9 (≈ 6.26 µg/mL) | 23.9 (≈ 6.26 µg/mL) | 23.9 (≈ 6.26 µg/mL) | > 52 | 23.9 (≈ 6.26 µg/mL) | > 26 | 47.7 (≈ 12.5 µg/mL) | 11.9 (≈ 3.12 µg/mL)
CN(C)C(=S)SC(=S)N1CCN(C(=S)NC2CCCCC2)CC1 | 32 (≈ 12.5 µg/mL) | > 5 | > 128 | > 128 | > 128 | > 128 | 1.3 - 11.2 | 63.9 (≈ 25 µg/mL) | 128 (≈ 50 µg/mL) | > 128 | 128 (≈ 50 µg/mL) | > 161 | 128 (≈ 50 µg/mL) | > 79 | > 128 | > 128
